# High-throughput results (PubChem BioAssay)
# Lipid droplet: hepatic lipid droplet formation modulation | hit rate 0.4% among 240,000 | inhibition, % at 6.5 µM | AML12 mouse hepatocytes, oleate lipid droplets, BODIPY imaging | AID 1656;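 active = lipid droplet intensity inhibited by at least 50%, with more than 500 cells counted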
#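 Assay system: AML12 mouse liver cells | Compound dosing: One dose, 6.5 µM compound | Read-out basis: Droplet intensity reduction, % inhibition | Measured by: Fluorescence imaging, 20x objective, two fields per well | Schedule: Overnight treatment with compound plus oleate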
# HSF1 activator: increases HSF-1 driven luciferase reporter signal | hit rate 1.7% among 300,000 | activation, % at 9 µM | NIH3T3-HGL HSF-1 luciferase reporter, MG132, 8 h; 100% = twice DMSO control signal;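 active = mean replicate activation of at least 50% with a set share of replicates each reaching 50%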
# HSP90 refold inh: HSP90 refolding inhibition in rabbit reticulocyte lysate; inhibition, % at 5.6 µM; hit rate 0.91% among 290,000; luciferase refolding luminescence, 3 h;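 active = inhibition above the screen-wide mean plus 3 SD, computed separately per campaign, cut at about 16% in these data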;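 note: inhibitors lower the luminescence because luciferase stays unfolded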
# HCV NS3 hel inh: inhibitors of Hepatitis C virus NS3 helicase; NS3 helicase DNA unwinding, Cy5 molecular beacon fluorescence; inhibition, % at 10.9 µM; hit rate 0.56% among 290,000;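 active = inhibition above the mean of all tested compounds plus 3 SD, set per campaign, cut at about 35% in these data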
#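 Material: hepatitis C virus NS3 helicase domain fragment enzyme; measured by: Cy5 fluorescence, 0 and 60 min reads; control set: DMSO and thioflavine S; incubation: 60 min unwinding reaction at 25 °C after ATP addition; read-out basis: % inhibition from 60/0 min fluorescence ratio, DMSO 0%, thioflavine S 100%; repeats: singlicate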
# HSF1 inh: HSF1 inhibition. NIH3T3-HGL HSE-luciferase, MG132-induced, luminescence 8 h; hits give low values. activity change, negative = inhibition, % at 7.5 µM (by protocol). hit rate 0.77% among 300,000. AID 2098;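 active = more than half of replicate wells show activity change below -50%, luminescence cut by over half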;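 note: luciferase reports HSF-1 transcriptional activity via heat shock element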
# A number is an active result; n = inactive; u = inconclusive; x = no result given. Rows were chosen to be rich in hits. Some 3.8% of all compounds tested hit in one or more screens of this group.
SMILES,Lipid droplet,HSF1 activator,HSP90 refold inh,HCV NS3 hel inh,HSF1 inh
CC(C)c1nc2ccc(Br)cn2c1NC1CCCC1,n,n,n,n,n
COC(=O)/C(=C/c1cccnc1)NC(=O)c1ccccc1,n,92,n,n,n
O=C(N/N=C/C(Br)=C/c1ccccc1)c1ccc([N+](=O)[O-])cc1,n,59,n,n,n
O=c1[nH]cc(S(=O)(=O)N2CCCc3ccccc32)c(=O)[nH]1,x,n,x,x,n
O=C(Nc1ccc2ccccc2n1)c1ccccc1Cl,n,61,n,n,n
CC(=O)Nc1ccc(S(=O)(=O)Nc2nc3ccccc3nc2Nc2ccc(O)cc2)cc1,n,n,n,n,n
Cc1ccc(S(=O)(=O)N(C)C)cc1NC(=S)NC(C)CCC(C)C (stereo not drawn),n,n,n,n,n
O=C(Nc1nc(-c2ccccn2)cs1)c1cc(Cl)ccc1[N+](=O)[O-],n,70,n,n,n
COc1cc(-c2nc(CN3CCCCC3CCNC(C)=O)c(C)o2)ccc1F (stereo not drawn),n,n,n,n,n
COC(=O)c1ccc(/C=C/c2nc3ccccc3c(=O)[nH]2)cc1,n,62.3,n,n,n
CCCc1ccc2oc(C(=O)N3CCC(N4CCCC(O)C4)CC3)c(C)c2c1 (stereo not drawn),n,n,n,n,n
CCOc1ccc(N=Nc2c(N)[nH][nH]c2=O)cc1,n,n,n,n,-78
Cc1cc(C(=O)N2CCCC(CO)(Cc3ccc(F)cc3)C2)c(C)o1 (stereo not drawn),n,n,n,n,n
COc1ccc(S(=O)(=O)Nc2ccc(O)c(Sc3ncn[nH]3)c2)cc1,n,n,n,n,n
CCc1nc(SCC(=O)c2ccc(Cl)s2)c2oc3ccccc3c2n1,x,84,n,n,n
O=C(N/N=C/c1cc(Br)cs1)c1ccc2c(c1)OCCO2,n,57,n,n,n
O=C(Nc1cccc(-c2ccc(N3CCCCC3)nn2)c1)C(F)(F)F,n,n,n,n,u
COc1ccc2nc(Sc3c([N+](=O)[O-])nc(C)n3Cc3ccccc3)[nH]c2c1,x,107,n,n,n
CC(=O)c1ccc(NC(=O)c2ccc([N+](=O)[O-])o2)cc1,n,91,n,n,n
COCCn1c(=O)[nH]c(=O)c2c1nc(-c1cc(Br)c3c(c1)OCO3)n2Cc1ccccc1,n,59,n,n,n
COc1ccc(NC(=O)CSc2nc(C)c3c(c2C#N)CCCC3)cc1,x,n,n,n,n
O=C(Cn1c(NCCCO)nc2ccccc21)c1ccco1,x,n,16.1,n,n
C=CCN(c1ccccc1)S(=O)(=O)c1cccc(C(=O)N2CC(C)CC(C)C2)c1 (stereo not drawn),n,n,n,n,n
O=C(O)CCCNC(=O)/C(=C\c1ccccc1F)NC(=O)c1ccccc1,n,n,n,n,n
CCOc1ccc(C2c3[nH]c4ccccc4c3CCN2CCCn2cccn2)cc1 (stereo not drawn),n,n,n,n,n
SMILES,Lipid droplet,HSF1 activator,HSP90 refold inh,HCV NS3 hel inh,HSF1 inh
O=C(O)c1cc(-c2ccc3c(c2)OCCO3)n[nH]1,n,n,n,n,n
COCc1cc(CN2CCN(CCc3ccccc3)C(CCO)C2)ccc1OC (stereo not drawn),n,190,n,n,n
O=c1cc(NCCc2ccccc2)c2ccccc2o1,n,57,n,n,n
Cc1ccccc1CN1CCN(C(=O)c2ccc(F)cc2)CC1,n,n,n,n,-63
COc1ccc(OCCN2C(=O)c3ccccc3C2=O)cc1,n,n,n,n,-55
Oc1ccc(/C=N/Nc2ccnc3cc(Cl)ccc23)c(O)c1,n,100,n,n,n
Oc1ccc2ccccc2c1CN1CCN(c2ccccc2F)CC1,n,84,n,n,n
Cc1ccc(Nc2c(N)c(=O)oc3ccccc23)cc1,n,161,n,n,n
Cc1cc(-c2nnc(SCC(=O)Nc3ccccc3C(F)(F)F)o2)c(C)n1-c1ccccc1,n,n,n,n,-56
COc1ccccc1OCCCOc1ccc(C)cc1Br,n,56.6,n,n,n
O=C(C1=C[C@@H](C2CC2)C[C@@H](OCc2ccc(CO)cc2)O1)N1CCN(Cc2ccccc2)CC1,n,104,n,n,n
CC(=O)c1cn(CC(=O)Nc2ccccc2C)c2ccccc12,x,n,n,n,-80
CCOc1ccccc1-c1nc(CN2CCCC2c2nccs2)c(C)o1 (stereo not drawn),n,x,n,n,x
Cc1ccccc1CN1CCN(Cc2cc(=O)c3ccccc3[nH]2)CC1CCO (stereo not drawn),n,n,n,n,n
CCNc1ccc(Br)cc(C(=O)/C=C/c2ccc(Cl)cc2)c1=O,n,n,n,n,n
Cc1ccc(NC2c3ncccc3C(=O)N2C2CCCCC2)cc1 (stereo not drawn),x,67,n,n,n
CC(C)(C)NC(=O)CSc1ncnc2c1nnn2Cc1ccccc1Cl,x,112,n,n,n
CC1=CC=CN2C1=NC(=O)CC2(C)C(=O)N(CC(=O)NC1CCCC1)c1cc(C)cc(C)c1 (stereo not drawn),n,n,n,n,n
CC(OC(=O)Cn1cnc2c1c(=O)n(C)c(=O)n2C)C(=O)NC1CCCCC1C (stereo not drawn),x,n,x,x,n
Oc1ccc(-c2nc3ccccc3s2)c(O)c1,n,61,n,n,n
CC(=O)Nc1ccc(C(=O)OCC(=O)Nc2ccccc2F)cc1,n,n,n,n,n
CCNc1ccc(Br)cc(C(=O)/C=C/c2c(Cl)cccc2Cl)c1=O,n,73,n,n,n
CCN(CC)c1ccc(NC(=O)c2ccco2)cc1,x,n,n,n,n
CC(=O)c1cccc(Nc2c3c(nc4ccccc24)CCC3)c1,n,n,n,n,n
COc1cc(SC)ccc1C(=O)Nc1nccs1,n,57,n,n,n
SMILES,Lipid droplet,HSF1 activator,HSP90 refold inh,HCV NS3 hel inh,HSF1 inh
CCCn1nc([N+](=O)[O-])c(C(C#N)c2nc3ccccc3o2)c(Cl)c1=O (stereo not drawn),n,97.3,n,n,n
COC(=O)C1=CN(Cc2ccc(OC)c(OC)c2)C=C(C(=O)OC)C1c1ccccc1F,n,n,n,n,-55
CCN(/N=C/C=C/c1ccccc1)c1cc(=O)n(C)c(=O)[nH]1,n,69.2,n,n,n
O=C(/C=C/c1cccc([N+](=O)[O-])c1)N1CCN(c2ccccn2)CC1,n,n,n,n,n
COc1ccc(CC2(C)OC(c3ccc([N+](=O)[O-])cc3)=NN2C(C)=O)cc1 (stereo not drawn),n,n,n,n,n
Cc1ccc(C)c2[nH]c(=O)c(C(c3nnnn3CCc3ccccc3)N3CCOCC3)cc12 (stereo not drawn),x,n,n,n,n
COC(=O)CN1C(c2cccc(Cl)c2)=Nc2ccc(Cl)cc2C1c1ccccc1 (stereo not drawn),n,64.0,n,n,n
Cc1ccc(C(=O)N/C(=C\c2ccc(Br)cc2)c2nc(=S)[nH][nH]2)cc1,x,n,n,n,-69.3
Oc1ccc(-c2csc(Nc3ncccn3)n2)c(O)c1,n,n,n,n,n
Cc1ncc([N+](=O)[O-])n1CC(=O)NCCc1ccccc1,n,n,n,n,-62
